# Test results: ChEMBL document CHEMBL1165892, “Cell cycle disruption and apoptotic activity of 3-aminothiazolo[3,2-a]benzimidazole-2-carbonitrile and its homologues” (2010)
# The source made the active and inactive calls. No cut-off for these calls is given here.
# Columns and labels:
# [1] = system: MDA-MB-231; test: Antiproliferative activity against human MDA-MB-231 cells at 100 uM after 48 hrs
# [2] = system: MDA-MB-231; test: Induction of apoptosis in human MDA-MB-231 cells at 100 uM after 72 hrs using annexin V staining by flow cytometry; type: functional
# Outline: (§1)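 MDA-MB-231 cells were cultured in RPMI 1640 with 100 ml/l FBS and penicillin/streptomycin, then exposed for 24, 48 or 72 h. Harvested cells were stained with annexin V-FITC plus PI using a commercial kit per the manufacturer. Flow cytometry read emission at 530 and […], 10,000 cells per determination. Quadrants scored normal, early apoptotic, late apoptotic and necrotic cells. Results are representative of three experiments.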
# [3] = system: MDA-MB-231; test: Induction of apoptosis in human MDA-MB-231 cells at 100 uM using annexin V staining by flow cytometry; type: functional, cell-based; settings: TDE = time-dependent effect
# Outline: as §1
# [4] = system: MDA-MB-231; test: Cell cycle arrest in human MDA-MB-231 cells assessed as accumulation at G2/M phase at 100 uM after 48 hrs using propidium staining by flow cytometry; type: functional
# Outline: (§2)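 MDA-MB-231 cells were grown in RPMI 1640 with 100 ml/l FBS, 100 U/ml penicillin and 100 U/ml streptomycin. They were seeded in 60 mm dishes and held 24 h at 37 °C in humidified 50 ml/l CO₂. Cells were exposed for 24, 48 or 72 h, then resuspended in 50 mM Na citrate with propidium iodide for 30 min. DNA content was read by flow cytometry and phase percentages derived from histograms. Data are representative of three independent experiments.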
# [5] = system: MDA-MB-231; test: Induction of apoptosis in human MDA-MB-231 cells at 100 uM after 24 hrs using annexin V staining by flow cytometry; type: functional
# Outline: as §1
# [6] = system: MDA-MB-231; test: Cell cycle arrest in human MDA-MB-231 cells assessed as accumulation at G2/M phase at 100 uM after 24 hrs using propidium staining by flow cytometry; type: functional
# Outline: as §2
# [7] = system: MDA-MB-231; test: Cell cycle arrest in human MDA-MB-231 cells assessed as accumulation at S phase at 100 uM after 24 to 72 hrs using propidium staining by flow cytometry; type: functional, cell-based
# Outline: as §2
# [8] = system: MDA-MB-231; test: Cell cycle arrest in human MDA-MB-231 cells decrease of cells at G1 phase at 100 uM after 24 to 72 hrs using propidium staining by flow cytometry; type: functional, cell-based
# Outline: as §2
# [9] = system: MDA-MB-231; test: Induction of apoptosis in human MDA-MB-231 cells at 100 uM after 48 hrs using annexin V staining by flow cytometry; type: functional
# Outline: as §1
# [10] = system: MDA-MB-231; test: Cell cycle arrest in human MDA-MB-231 cells assessed as accumulation at G2/M phase at 100 uM after 72 hrs using propidium staining by flow cytometry; type: functional
# Outline: as §2
structure (smiles),measurement,setting,value
CC(=O)Nc1c(C#N)sc2nc3ccccc3n12,Activity,[1],Active
same,Activity,[2],80%
same,Activity,[3],tde
same,Activity,[4],46.22%
same,Activity,[5],23.77%
same,Activity,[6],42%
same,Activity,[7],Active
same,Activity,[8],Active
same,Activity,[9],54.59%
same,Activity,[10],45.79%
